Experimental data: ChEMBL document CHEMBL4382197, “Discovery of QCA570 as an Exceptionally Potent and Efficacious Proteolysis Targeting Chimera (PROTAC) Degrader of the Bromodomain and Extra-Terminal (BET) Proteins Capable of Inducing Complete and Durable Tumor Regression” (J Med Chem, 2018)
Activity calls are given as the source filed them. The calls are words filed in the database; no cut-off is given here.

Assays:
MV4-11 = test: Growth inhibition of human MV4-11 cells after 96 hrs by CCK8 assay; type: functional, cell-based; conditions: MV4-11, 96 h
MOLM-13 = test: Growth inhibition of human MOLM13 cells after 96 hrs by CCK8 assay; type: functional, cell-based; conditions: MOLM-13, 96 h
RS4-11 [1] = test: Growth inhibition of human RS4:11 cells after 96 hrs by CCK8 assay; type: functional, cell-based; conditions: RS4-11, 96 h
[2] = molecular target: Protein cereblon/Bromodomain-containing protein 4/Bromodomain-containing protein 3/Bromodomain-containing protein 2 (Homo sapiens) (UniProt P25440+O60885+Q15059+Q96SW2); test: Protac activity at cereblon/cullin 4A/BET in human RS4:11 cells assessed as reduction in c-myc protein levels at 0.1 nM after 3 hrs by Western blot analysis; type: cell-based
Chain of Protein cereblon/Bromodomain-containing protein 4/Bromodomain-containing protein 3/Bromodomain-containing protein 2 (Homo sapiens) (P25440 whole entry, looked up, other chains not shown): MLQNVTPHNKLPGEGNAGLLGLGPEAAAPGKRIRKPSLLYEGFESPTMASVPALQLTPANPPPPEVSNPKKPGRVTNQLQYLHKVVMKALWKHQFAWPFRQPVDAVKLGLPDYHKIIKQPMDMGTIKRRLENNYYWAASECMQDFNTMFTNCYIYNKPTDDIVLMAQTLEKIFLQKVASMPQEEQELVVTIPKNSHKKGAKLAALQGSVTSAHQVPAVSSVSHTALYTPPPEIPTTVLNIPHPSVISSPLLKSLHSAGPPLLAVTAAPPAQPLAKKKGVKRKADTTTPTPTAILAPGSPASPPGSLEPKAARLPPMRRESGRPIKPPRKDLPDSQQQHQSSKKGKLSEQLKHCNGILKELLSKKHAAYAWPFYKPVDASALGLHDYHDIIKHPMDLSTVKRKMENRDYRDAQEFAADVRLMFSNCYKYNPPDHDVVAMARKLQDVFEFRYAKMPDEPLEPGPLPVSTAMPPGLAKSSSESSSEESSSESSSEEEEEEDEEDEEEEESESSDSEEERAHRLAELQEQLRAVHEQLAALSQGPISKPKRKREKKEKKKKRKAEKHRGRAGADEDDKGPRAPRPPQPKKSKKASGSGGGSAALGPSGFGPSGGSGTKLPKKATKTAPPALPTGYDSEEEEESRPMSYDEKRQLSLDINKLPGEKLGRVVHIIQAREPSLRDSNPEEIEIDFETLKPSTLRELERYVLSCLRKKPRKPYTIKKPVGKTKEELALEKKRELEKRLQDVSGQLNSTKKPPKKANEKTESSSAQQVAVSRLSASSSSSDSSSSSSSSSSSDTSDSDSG
Chain of Protein cereblon/Bromodomain-containing protein 4/Bromodomain-containing protein 3/Bromodomain-containing protein 2 (Homo sapiens) (Q15059 whole entry, looked up, other chains not shown): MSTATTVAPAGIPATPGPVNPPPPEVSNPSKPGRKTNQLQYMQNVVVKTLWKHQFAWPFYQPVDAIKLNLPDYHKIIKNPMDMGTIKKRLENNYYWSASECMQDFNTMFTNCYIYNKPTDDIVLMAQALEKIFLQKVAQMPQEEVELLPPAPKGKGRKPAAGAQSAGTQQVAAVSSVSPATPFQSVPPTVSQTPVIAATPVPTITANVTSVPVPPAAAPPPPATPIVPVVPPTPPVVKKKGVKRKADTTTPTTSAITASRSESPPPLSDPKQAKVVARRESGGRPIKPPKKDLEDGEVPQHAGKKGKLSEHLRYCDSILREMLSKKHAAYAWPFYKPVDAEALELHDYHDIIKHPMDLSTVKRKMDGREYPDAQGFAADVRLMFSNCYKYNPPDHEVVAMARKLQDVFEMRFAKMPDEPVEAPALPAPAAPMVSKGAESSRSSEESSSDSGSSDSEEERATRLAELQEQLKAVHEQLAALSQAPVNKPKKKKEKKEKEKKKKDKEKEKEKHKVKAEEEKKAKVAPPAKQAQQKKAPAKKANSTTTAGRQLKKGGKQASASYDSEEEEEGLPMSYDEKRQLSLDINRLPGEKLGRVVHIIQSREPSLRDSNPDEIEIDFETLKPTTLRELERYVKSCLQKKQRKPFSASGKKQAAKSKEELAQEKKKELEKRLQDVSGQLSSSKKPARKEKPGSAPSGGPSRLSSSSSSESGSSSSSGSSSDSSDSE
Chain of Protein cereblon/Bromodomain-containing protein 4/Bromodomain-containing protein 3/Bromodomain-containing protein 2 (Homo sapiens) (Q96SW2 whole entry, looked up, other chains not shown): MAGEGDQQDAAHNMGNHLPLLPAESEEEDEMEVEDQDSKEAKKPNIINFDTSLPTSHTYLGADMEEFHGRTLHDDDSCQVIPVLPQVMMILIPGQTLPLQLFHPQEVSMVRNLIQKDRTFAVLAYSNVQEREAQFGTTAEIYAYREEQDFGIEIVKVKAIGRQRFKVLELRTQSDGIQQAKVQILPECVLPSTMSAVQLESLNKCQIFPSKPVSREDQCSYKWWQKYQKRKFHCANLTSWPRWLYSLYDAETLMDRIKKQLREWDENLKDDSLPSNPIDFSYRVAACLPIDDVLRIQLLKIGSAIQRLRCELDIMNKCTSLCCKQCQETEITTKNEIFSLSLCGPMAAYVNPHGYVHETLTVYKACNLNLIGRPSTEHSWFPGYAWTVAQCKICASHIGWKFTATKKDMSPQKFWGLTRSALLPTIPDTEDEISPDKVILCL

RS4-11 [3] = test: Induction of apoptosis in human RS4:11 cells assessed as PARP cleavage at 0.1 to 10 nM after 24 hrs by Western blot analysis; type: functional, cell-based
Summary of the method: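 Cells (1.5–2×10^6/well) were treated for 24 h, washed in cold PBS and lysed in RIPA with protease inhibitors. 20 µg lysate was run on 4–20% or 4–12% gels and transferred to PVDF. Blots were probed for cleaved PARP and cleaved caspase 3, with GAPDH as loading control. Detection by ECL.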

[4] = molecular target: T1, Protein cereblon/Bromodomain-containing protein 4/Cullin-4A (Homo sapiens) (UniProt O60885+Q96SW2+Q13619); test: Protac activity at cereblon/cullin 4A/BRD4 in human RS4:11 cells assessed as BRD4 degradation at 0.1 nM after 3 hrs by Western blot analysis; type: cell-based
[5] = molecular target: T2, Protein cereblon/Bromodomain-containing protein 3/Cullin-4A (Homo sapiens) (UniProt Q15059+Q96SW2+Q13619); test: Protac activity at cereblon/cullin 4A/BRD3 in human RS4:11 cells in assessed as BRD3 degradation at 0.1 nM after 3 hrs by Western blot analysis; type: cell-based
T2 sequence (Q13619 whole entry, looked up): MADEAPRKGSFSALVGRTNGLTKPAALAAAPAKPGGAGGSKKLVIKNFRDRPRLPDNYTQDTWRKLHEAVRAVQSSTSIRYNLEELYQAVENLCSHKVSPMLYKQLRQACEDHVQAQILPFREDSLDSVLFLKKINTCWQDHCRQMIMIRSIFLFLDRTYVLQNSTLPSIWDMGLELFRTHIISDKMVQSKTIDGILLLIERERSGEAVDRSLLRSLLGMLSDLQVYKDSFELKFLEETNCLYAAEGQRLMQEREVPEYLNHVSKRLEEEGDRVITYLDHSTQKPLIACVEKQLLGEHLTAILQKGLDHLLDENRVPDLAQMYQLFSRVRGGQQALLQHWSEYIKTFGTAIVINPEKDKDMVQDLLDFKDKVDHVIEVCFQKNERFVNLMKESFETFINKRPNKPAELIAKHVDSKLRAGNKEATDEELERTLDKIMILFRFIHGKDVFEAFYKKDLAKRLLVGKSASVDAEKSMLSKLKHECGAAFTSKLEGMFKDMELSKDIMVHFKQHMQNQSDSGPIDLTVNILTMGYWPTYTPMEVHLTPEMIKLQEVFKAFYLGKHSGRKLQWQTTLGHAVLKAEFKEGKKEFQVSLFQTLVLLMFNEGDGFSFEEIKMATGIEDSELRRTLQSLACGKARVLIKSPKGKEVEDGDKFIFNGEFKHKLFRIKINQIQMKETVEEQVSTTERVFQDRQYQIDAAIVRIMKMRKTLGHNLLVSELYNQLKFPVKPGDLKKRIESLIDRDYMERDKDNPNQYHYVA
T2 sequence (Q15059 whole entry, looked up): as the sequence (Q15059 whole entry, looked up, other chains not shown) above
T2 sequence (Q96SW2 whole entry, looked up): as the sequence (Q96SW2 whole entry, looked up, other chains not shown) above

[6] = molecular target: T3, Protein cereblon/Bromodomain-containing protein 2/Cullin-4A (Homo sapiens) (UniProt P25440+Q96SW2+Q13619); test: Protac activity at cereblon/cullin 4A/BRD2 in human RS4:11 cells assessed as BRD2 degradation at 0.1 nM after 3 hrs by Western blot analysis; type: cell-based
T3 sequence (P25440 whole entry, looked up): as the sequence (P25440 whole entry, looked up, other chains not shown) above
T3 sequence (Q13619 whole entry, looked up): as the sequence (Q13619 whole entry, looked up) above
T3 sequence (Q96SW2 whole entry, looked up): as the sequence (Q96SW2 whole entry, looked up, other chains not shown) above

[7] = molecular target: Bromodomain-containing protein 4 (Homo sapiens, UniProt O60885)
[8] = molecular target: T2, Protein cereblon/Bromodomain-containing protein 3/Cullin-4A (Homo sapiens); test: Protac activity at cereblon/cullin 4A/BRD3 in human RS4:11 cells in assessed as BRD3 degradation at 0.1 to 1 uM after 3 to 24 hrs by Western blot analysis; type: cell-based
[9] = molecular target: T3, Protein cereblon/Bromodomain-containing protein 2/Cullin-4A (Homo sapiens); test: Protac activity at cereblon/cullin 4A/BRD2 in human RS4:11 cells assessed as induction of BRD2 degradation at 0.1 to 1 uM after 3 to 24 hrs by Western blot analysis; type: cell-based
[10] = molecular target: T1, Protein cereblon/Bromodomain-containing protein 4/Cullin-4A (Homo sapiens); test: Protac activity at cereblon/cullin 4A/BRD4 in human RS4:11 cells assessed as BRD4 degradation at 0.1 to 1 uM after 3 to 24 hrs by Western blot analysis; type: cell-based
RS4-11 [11] = test: Induction of apoptosis in human RS4:11 cells assessed as PARP cleavage at 10 uM after 24 hrs by Western blot analysis; type: functional, cell-based
[12] = molecular target: T2, Protein cereblon/Bromodomain-containing protein 3/Cullin-4A (Homo sapiens); test: Protac activity at cereblon/cullin 4A/BRD3 in human MV4-11 cells assessed as BRD3 degradation at 1 to 10 uM after 3 to 24 hrs by Western blot analysis; type: cell-based
Summary of the method: (§1)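 Cells are used within two months of thawing. […] 1.5–2×10^6 cells/well are treated for 3 h or 24 h, then lysed in RIPA with protease inhibitors. 20 µg lysate is blotted to PVDF and probed with rabbit polyclonal anti-BRD2 or anti-BRD3. GAPDH is the loading control, detected by ECL.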

[13] = molecular target: T2, Protein cereblon/Bromodomain-containing protein 3/Cullin-4A (Homo sapiens); test: Protac activity at cereblon/cullin 4A/BRD3 in human RS4:11 cells assessed as BRD3 degradation at 1 to 10 uM after 3 to 24 hrs by Western blot analysis; type: cell-based; summary of the method: as §1
[14] = molecular target: T3, Protein cereblon/Bromodomain-containing protein 2/Cullin-4A (Homo sapiens); test: Protac activity at cereblon/cullin 4A/BRD2 in human RS4:11 cells assessed as BRD2 degradation by Western blot analysis; type: cell-based
[15] = molecular target: T2, Protein cereblon/Bromodomain-containing protein 3/Cullin-4A (Homo sapiens); test: Protac activity at cereblon/cullin 4A/BRD3 in human RS4:11 cells in assessed as BRD3 degradation by Western blot analysis; type: cell-based
[16] = molecular target: T1, Protein cereblon/Bromodomain-containing protein 4/Cullin-4A (Homo sapiens); test: Protac activity at cereblon/cullin 4A/BRD4 in human RS4:11 cells assessed as BRD4 degradation by Western blot analysis; type: cell-based

Row | IC50 (MV4-11) [nM] | IC50 (MOLM-13) [nM] | IC50 (RS4-11 [1]) [nM] | SMILES | other results
1 | 0.72 | 1.6 | 0.39 | Cc1nnc2n1Cc1sc(C#Cc3cnn(CCCC#Cc4cccc5c4C(=O)N(C4CCC(=O)NC4=O)C5=O)c3)c(Cc3ccccc3)c1OC2 (centres undefined) | 
2 |  | 0.18 | 0.0012 | Cc1nnc2n1Cc1sc(C#Cc3cnn(CCCCNc4cccc5c4CN(C4CCC(=O)NC4=O)C5=O)c3)c(Cc3ccccc3)c1OC2 (centres undefined) | 
3 | 0.14 | 0.53 | 0.081 | Cc1nnc2n1Cc1sc(C#Cc3cnn(CCCCCc4cccc5c4CN(C4CCC(=O)NC4=O)C5=O)c3)c(Cc3ccccc3)c1OC2 (centres undefined) | 
4 | 0.092 | 0.19 | 0.02 | Cc1nnc2n1Cc1sc(C#Cc3cnn(CCCCCNc4cccc5c4C(=O)N(C4CCC(=O)NC4=O)C5=O)c3)c(Cc3ccccc3)c1OC2 (centres undefined) | Activity [2]: Active; Activity (RS4-11 [3]): Active; Activity [4]: Active; Activity [5]: Active; Activity [6]: Active
5 |  |  |  | Cc1nnc2n1-c1sc(C3CCOCC3)c(Cc3ccccc3)c1COC2 | IC50 [7]: 8.1 µM; Ki [7]: 2800 nM
6 | 25.8 | 183 | 43.7 | Cc1nnc2n1Cc1sc(C#Cc3cnn(CCCC#Cc4cccc5c4CN(C4CCC(=O)N(C)C4=O)C5=O)c3)c(Cc3ccccc3)c1OC2 (centres undefined) | 
7 |  |  |  | Cc1nnc2n1-c1scc(Cc3ccccc3)c1COC2 | IC50 [7]: 2.3 µM; Ki [7]: 820 nM
8 | > 1000 | > 1000 | > 1000 | Cc1nnc2n1Cc1sc(C#Cc3cnn(-c4cccc5c4C(=O)N(C4CCC(=O)NC4=O)C5=O)c3)c(Cc3ccccc3)c1OC2 (centres undefined) | Activity [8]: inactive; Activity [9]: inactive; Activity [10]: inactive
9 |  |  |  | Cc1nnc2n1-c1sc(C#Cc3cnn(C)c3)c(Cc3ccccc3)c1COC2 | Activity (RS4-11 [11]): Active; Activity [12]: inactive; Activity [13]: Active
10 | 0.47 | 2.23 | 0.379 | Cc1nnc2n1Cc1sc(C#Cc3cnn(CCNc4cccc5c4C(=O)N(C4CCC(=O)NC4=O)C5=O)c3)c(Cc3ccccc3)c1OC2 (centres undefined) | Activity (RS4-11 [3]): Active
11 | 0.138 | 0.56 | 0.038 | Cc1nnc2n1Cc1sc(C#Cc3cnn(CCCNc4cccc5c4C(=O)N(C4CCC(=O)NC4=O)C5=O)c3)c(Cc3ccccc3)c1OC2 (centres undefined) | Activity (RS4-11 [3]): Active; Activity [4]: Active; Activity [5]: Active; Activity [6]: Active
12 |  |  |  | Cc1nnc2n1-c1sc(C#N)c(Cc3ccccc3)c1COC2 | IC50 [7]: 0.72 µM; Ki [7]: 250 nM
13 |  |  |  | Cc1sc2c(c1C)COCc1nnc(C)n1-2 | IC50 [7]: 4.4 µM; Ki [7]: 1500 nM
14 | 19.7 | 311 | 20.8 | Cc1nnc2n1Cc1sc(C#Cc3cnn(COc4cccc5c4C(=O)N(C4CCC(=O)NC4=O)C5=O)c3)c(Cc3ccccc3)c1OC2 (centres undefined) | Activity [14]: Dose-dependent effect; Activity [15]: Dose-dependent effect; Activity [16]: Dose-dependent effect
15 | 0.035 | 0.51 | 0.025 | Cc1nnc2n1Cc1sc(C#Cc3cnn(CCCNc4cccc5c4CN(C4CCC(=O)NC4=O)C5=O)c3)c(Cc3ccccc3)c1OC2 (centres undefined) | 
16 | 0.0654 | 0.19 | 0.02 | Cc1nnc2n1Cc1sc(C#Cc3cnn(CCCCNc4cccc5c4C(=O)N(C4CCC(=O)NC4=O)C5=O)c3)c(Cc3ccccc3)c1OC2 (centres undefined) | Activity [2]: Active; Activity (RS4-11 [3]): Active; Activity [4]: Active; Activity [5]: Active; Activity [6]: Active
